Assay results from ChEMBL document CHEMBL3593160, “Orally active ghrelin receptor inverse agonists and their actions on a rat obesity model” (Bioorg Med Chem, 2015).
Activity calls are given as the source filed them. No cut-off for these calls is given here.

Legend:
[1] = target: Growth hormone secretagogue receptor type 1 (Homo sapiens, UniProt Q92847); assay: Displacement of [125I]human ghrelin from human ghrelin receptor expressed in CHO cell membranes incubated for 30 mins by scintillation counting method
Summary of the method: (§1)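 Membranes from CHO cells stably expressing rat or human ghrelinR (3.34 µg protein) incubated with 0.04 nM [125I]human ghrelin and varied compound concentrations for 30 min at room temperature. Buffer: 50 mM Hepes pH 7.5, 1 mM CaCl2, 5 mM MgCl2, 75 mM NaCl, 0.5% BSA. Membranes filtered and washed; bound radioactivity counted by scintillation.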

[2] = target: Growth hormone secretagogue receptor type 1 (Rattus norvegicus) (UniProt O08725); assay: Antagonist activity at ghrelin receptor in Sprague-Dawley rat primary pituitary cells assessed as inhibition of ghrelin-induced growth hormone secretion incubated for 15 mins by ELISA method relative to control; type: cell-based; conditions: Pituitary gland cell
Summary of the method: (§2)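 SD rat (6–8 weeks, male) anterior pituitary cells dispersed with collagenase and papain and cultured 2 days. Cells preincubated 1.5 h in HBSS with 1% BSA, 0.25% glucose and 25 mM HEPES, then treated 15 min at 37 °C with 1 nM ghrelin present. GH in supernatant measured by ELISA. Inhibition = (C−E)/C×100.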

[3] = Oral bioavailability in ICR mouse by LC/MS/MS method; type: ADME, organism-based; conditions: in vivo
[4] = target: T1, Growth hormone secretagogue receptor type 1 (Rattus norvegicus, UniProt O08725); assay: Inverse agonist activity rat ghrelin receptor expressed in HEK293 cells by luciferase reporter gene assay; type: cell-based
Summary of the method: (§3)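 HEK293 cells transiently transfected (about 5 h, Lipofectamine 2000) with rat ghrelinR vector (10 ng) and pNFAT-Luc (100 ng) per well. Compounds added in RPMI1640 with 0.1% dialyzed FBS and incubated overnight at 37 °C. Constitutive NFAT-luciferase signal read by luminescence; viability checked by AlamarBlue.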

[5] = target: T1, Growth hormone secretagogue receptor type 1; assay: Displacement of [125I]human ghrelin from rat ghrelin receptor expressed in CHO cell membranes incubated for 30 mins by scintillation counting method; summary of the method: as §1
[6] = Total clearance in ICR mouse by LC/MS/MS method; type: ADME, organism-based; conditions: in vivo
[7] = target: T1, Growth hormone secretagogue receptor type 1; assay: Antagonist activity at rat ghrelin receptor expressed in CHO cells assessed as blocking of human ghrelin-induced response by FLIPR based intracellular Ca2+ mobilization assay; type: functional, cell-based
Summary of the method: (§4)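 CHO cells stably expressing rat ghrelinR, loaded with Calcium 3 dye for 2.5 h at room temperature in HBSS with 20 mM Hepes, 2.5 mM probenecid and 1 mg/mL BSA. Compound added, then 1 nM human ghrelin. Response taken as peak fluorescence minus basal.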

[8] = target: Growth hormone secretagogue receptor type 1 (Rattus norvegicus) (UniProt O08725); assay: Antagonist activity at rat ghrelin receptor expressed in CHO cells assessed as blocking of human ghrelin-induced response by FLIPR based intracellular Ca2+ mobilization assay relative to control; type: functional, cell-based; summary of the method: as §4
Liver microsome = assay: Metabolic stability in human liver microsomes assessed as metabolic rate at 1 uM incubated for 30 mins in presence of NADPH by LC/MS/MS method; type: ADME; conditions: 0.5 h
[9] = target: T1, Growth hormone secretagogue receptor type 1; assay: Antagonist activity at ghrelin receptor in Sprague-Dawley rat primary pituitary cells assessed as inhibition of ghrelin-induced growth hormone secretion incubated for 15 mins by ELISA method; type: cell-based, Pituitary gland cell; summary of the method: as §2
[10] = target: Growth hormone secretagogue receptor type 1 (Rattus norvegicus) (UniProt O08725); assay: Inverse agonist activity rat ghrelin receptor expressed in HEK293 cells by luciferase reporter gene assay relative to control; type: cell-based; summary of the method: as §3
[11] = Plasma concentration in Sprague-Dawley rat model of high-fat diet-induced obesity at 30 mg/kg, po BID for 3 weeks; type: ADME, organism-based
Summary of the method: (§5)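 Male SD rats fed 60% fat diet for 10 weeks, habituated to oral vehicle dosing for 3 weeks. Compound given orally as a suspension in 0.5% hydroxypropyl cellulose at 9:30 am and 6:00 pm. Plasma levels measured on the first dosing day. AUC0-24 from these levels; mean plasma concentration = AUC0-24/24 h.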

[12] = Ratio of free drug concentration in brain of Sprague-Dawley rat model of high-fat diet-induced obesity at 10 mg/kg, po BID for 3 week to IC50 for displacement of [125I]human ghrelin from rat ghrelin receptor expressed in CHO cell membranes; type: organism-based; conditions: in vivo, 504 h
Summary of the method: (§6)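 Free concentration = total concentration × free fraction from human plasma protein binding by equilibrium dialysis. Plasma level is AUC0-24/24 h on day 1 of twice-daily oral dosing in HFD-obese SD rats. Brain level is plasma × B/P ratio from normal rats. Each is divided by the binding IC50.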

[13] = Protein binding in human plasma at 10 uM incubated for 4 hrs by equilibrium dialysis; type: ADME, cell-free; conditions: read-out: PPB
Summary of the method: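 10 µM compound in human plasma dialysed against DPBS pH 7.4 for 4 h at 37 °C by rapid equilibrium dialysis. Plasma and buffer fractions acetonitrile-extracted and quantified by LC/MS/MS.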

[14] = Ratio of plasma concentration in Sprague-Dawley rat model of high-fat diet-induced obesity at 10 mg/kg, po BID for 3 week to IC50 for displacement of [125I]human ghrelin from rat ghrelin receptor expressed in CHO cell membranes; type: organism-based; conditions: in vivo, 504 h
Summary of the method: (§7)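 Mean plasma concentration (AUC0-24/24 h, day 1 of twice-daily oral dosing in HFD-obese SD rats) divided by the binding IC50.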

[15] = Drug concentration in brain of Sprague-Dawley rat model of high-fat diet-induced obesity at 10 mg/kg, po BID for 3 weeks; type: ADME, organism-based; conditions: read-out: Drug uptake
Summary of the method: (§8)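 Brain level estimated as mean plasma concentration (AUC0-24/24 h, day 1 of twice-daily oral dosing in HFD-obese SD rats) multiplied by the B/P ratio from normal rats. The ratio divides this by the binding IC50.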

[16] = Drug concentration in brain of Sprague-Dawley rat model of high-fat diet-induced obesity at 30 mg/kg, po BID for 3 weeks; type: ADME, organism-based; conditions: read-out: Drug uptake; summary of the method: as §8
[17] = Ratio of free drug concentration in brain of Sprague-Dawley rat model of high-fat diet-induced obesity at 30 mg/kg, po BID for 3 week to IC50 for displacement of [125I]human ghrelin from rat ghrelin receptor expressed in CHO cell membranes; type: organism-based; conditions: in vivo, 504 h; summary of the method: as §6
[18] = Ratio of free plasma concentration in Sprague-Dawley rat model of high-fat diet-induced obesity at 10 mg/kg, po BID for 3 week to IC50 for displacement of [125I]human ghrelin from rat ghrelin receptor expressed in CHO cell membranes; type: organism-based; conditions: in vivo, 504 h; summary of the method: as §6
[19] = Plasma concentration in Sprague-Dawley rat model of high-fat diet-induced obesity at 10 mg/kg, po BID for 3 weeks; type: ADME, organism-based; summary of the method: as §5
Rattus norvegicus [20] = assay: Inhibition of total calorie intake in Sprague-Dawley rat model of high-fat diet-induced obesity at 10 mg/kg, po BID 3 weeks; type: functional, organism-based; conditions: in the assay text read “14 days” for “3 weeks”
Summary of the method: (§9)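 Male SD rats given a 60% fat diet for 10 weeks, habituated 3 weeks to oral vehicle, and randomized to vehicle, treatment or pair-fed groups. Oral dosing twice daily (9:30 am, 6:00 pm) as a 0.5% hydroxypropyl cellulose suspension. Body weight and daily food intake recorded before the morning dose. Pair-fed rats got the previous day's treated-group mean intake plus vehicle.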

[21] = Ratio of drug concentration in brain of Sprague-Dawley rat model of high-fat diet-induced obesity at 10 mg/kg, po BID for 3 week to IC50 for displacement of [125I]human ghrelin from rat ghrelin receptor expressed in CHO cell membranes; type: organism-based; conditions: in vivo, 504 h; summary of the method: as §8
[22] = Ratio of drug level in brain to plasma of Sprague-Dawley rat at 1 mg/kg, iv after 2 hrs by LC/MS/MS method; type: ADME, organism-based; conditions: read-out: BPR
Rattus norvegicus [23] = assay: Inhibition of total calorie intake in Sprague-Dawley rat model of high-fat diet-induced obesity at 30 mg/kg, po BID 3 weeks; type: functional, organism-based; conditions: in the assay text read “14 days” for “3 weeks”; summary of the method: as §9
Rattus norvegicus [24] = assay: Oral bioavailability in Sprague-Dawley rat at 10 mg/kg by LC/MS/MS method; type: ADME, organism-based; conditions: in vivo
Summary of the method: (§10)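 Non-fasted SD rats (n = 3/group) dosed 10 mg/kg orally or 1 mg/kg iv in 5% DMSO/10% HPCD in saline. Heparinized plasma sampled 0.08 (iv only) to 24 h. Parameters by noncompartmental analysis.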

[25] = Ratio of free plasma concentration in Sprague-Dawley rat model of high-fat diet-induced obesity at 30 mg/kg, po BID for 3 week to IC50 for displacement of [125I]human ghrelin from rat ghrelin receptor expressed in CHO cell membranes; type: organism-based; conditions: in vivo, 504 h; summary of the method: as §6
Rattus norvegicus [26] = assay: Total clearance in Sprague-Dawley rat at 1 mg/kg, iv by LC/MS/MS method; type: ADME, organism-based; conditions: in vivo; summary of the method: as §10
[27] = Ratio of plasma concentration in Sprague-Dawley rat model of high-fat diet-induced obesity at 30 mg/kg, po BID for 3 week to IC50 for displacement of [125I]human ghrelin from rat ghrelin receptor expressed in CHO cell membranes; type: organism-based; conditions: in vivo, 504 h; summary of the method: as §7
Rattus norvegicus [28] = assay: AUC (0 to 24 hrs) in Sprague-Dawley rat model of high-fat diet-induced obesity at 10 mg/kg, po BID for 3 weeks; type: ADME, organism-based; parameters: dose 10 mg/kg, time < 24 hr, route oral; conditions: in vivo; summary of the method: as §5
[29] = Ratio of drug concentration in brain of Sprague-Dawley rat model of high-fat diet-induced obesity at 30 mg/kg, po BID for 3 week to IC50 for displacement of [125I]human ghrelin from rat ghrelin receptor expressed in CHO cell membranes; type: organism-based; conditions: in vivo, 504 h; summary of the method: as §8
[30] = AUC (0 to 24 hrs) in Sprague-Dawley rat model of high-fat diet-induced obesity at 30 mg/kg, po BID for 3 weeks; type: ADME, organism-based; parameters: time < 24 hr, dose 30 mg/kg, route oral; conditions: in vivo; summary of the method: as §5
Rattus norvegicus [31] = assay: Inhibition of daily weight gain in Sprague-Dawley rat model of high-fat diet-induced obesity at 30 mg/kg, po BID for14 days; type: functional, organism-based; summary of the method: as §9

Growth hormone secretagogue receptor type 1 (Rattus norvegicus), sequence (O08725 whole entry): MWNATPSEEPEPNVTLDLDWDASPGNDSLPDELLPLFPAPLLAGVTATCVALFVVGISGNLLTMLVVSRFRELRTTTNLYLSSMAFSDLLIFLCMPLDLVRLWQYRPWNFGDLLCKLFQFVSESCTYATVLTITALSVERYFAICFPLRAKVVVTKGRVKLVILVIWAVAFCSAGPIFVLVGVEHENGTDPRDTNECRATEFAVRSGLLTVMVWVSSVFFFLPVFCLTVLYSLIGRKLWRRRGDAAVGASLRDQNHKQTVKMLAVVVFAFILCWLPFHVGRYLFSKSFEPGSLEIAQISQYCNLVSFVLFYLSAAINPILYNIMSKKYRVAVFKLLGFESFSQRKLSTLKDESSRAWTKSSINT
T1 sequence (O08725 whole entry): as above
Growth hormone secretagogue receptor type 1 (Homo sapiens, UniProt Q92847), sequence (Q92847 whole entry): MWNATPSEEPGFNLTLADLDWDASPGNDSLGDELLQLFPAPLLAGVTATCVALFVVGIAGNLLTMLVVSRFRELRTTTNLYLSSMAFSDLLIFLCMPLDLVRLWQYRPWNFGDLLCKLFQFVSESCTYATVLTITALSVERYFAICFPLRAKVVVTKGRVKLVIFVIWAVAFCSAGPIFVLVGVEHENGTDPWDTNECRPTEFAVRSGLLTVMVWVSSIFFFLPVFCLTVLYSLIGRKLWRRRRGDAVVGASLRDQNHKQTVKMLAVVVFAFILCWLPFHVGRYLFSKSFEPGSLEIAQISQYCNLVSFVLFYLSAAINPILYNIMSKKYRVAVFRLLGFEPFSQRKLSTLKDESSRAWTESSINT

| SMILES | IC50 [1] | Efficacy [2] | IC50 [4] | IC50 [5] | IC50 [7] | Efficacy [8] | Drug metabolism (Liver microsome) | IC50 [9] | Efficacy [10] | concentration at 504 h [11] | Ratio [12] | fraction unbound at 4 h, 10 µM [13] | Ratio [14] | concentration at 504 h [15] | concentration at 504 h [16] | Ratio [17] | Ratio [18] | concentration at 504 h [19] | inhibition (Rattus norvegicus [20]) | Ratio [21] | also measured |
| --- | --- | --- | --- | --- | --- | --- | --- | --- | --- | --- | --- | --- | --- | --- | --- | --- | --- | --- | --- | --- | --- |
| COc1ccc(CNC(=O)c2cc(C3=C[C@@H]4CC[C@H](C3)N4C(C)=O)cnc2NCc2ccc3c(c2)OCO3)cc1Cl | 0.3 nM | > 95% | 9.8 nM | 5.6 nM | 100 nM | > 95% | 39 pmol/min/mg | 32.8 nM | > 95% |  |  |  |  |  |  |  |  |  |  |  | bioavailability [3]: 7.2%; clearance [6]: 180 mL/min/kg |
| COc1ccc(CNC(=O)c2cc(C#CC(C)(C)NC(C)=O)cnc2NCc2ccc3c(c2)OCO3)cc1Cl | 3 nM | > 95% | 26 nM | 6.6 nM | 34 nM | > 95% | 81 pmol/min/mg | 36.2 nM | > 95% | 5670 nM | 0.2 | 0.01 | 286 | 132 nM | 370 nM | 0.6 | 2.9 | 1890 nM | inactive | 19 | Kp at 2 h [22]: 0.07; inhibition (Rattus norvegicus [23]): inactive; F (Rattus norvegicus [24]): 46.4%; Ratio [25]: 8.6; CL (Rattus norvegicus [26]): 27.8 mL/min/kg; Ratio [27]: 859; AUC (Rattus norvegicus [28]): 24901 ng·h/mL; Ratio [29]: 58; AUC at 24 h [30]: 74700 ng·h/mL |
| Cc1ccc(CNC(=O)c2cc(C#CC(C)(C)O)cnc2NCc2ccc3c(c2)OCO3)cc1C(F)F | 0.44 nM | > 95% | 5.4 nM | 0.28 nM | 13 nM | > 95% | 103 pmol/min/mg | 11.6 nM | > 95% | 272 nM | 0.7 | 0.01 | 324 | 19 nM | 57 nM | 2 | 3.2 | 91 nM | inactive | 68 | Kp at 2 h [22]: 0.21; inhibition (Rattus norvegicus [23]): inactive; F (Rattus norvegicus [24]): 23.8%; Ratio [25]: 97; CL (Rattus norvegicus [26]): 12.3 mL/min/kg; Ratio [27]: 972; AUC (Rattus norvegicus [28]): 1105 ng·h/mL; Ratio [29]: 203; inhibition (Rattus norvegicus [31]): Active; AUC at 24 h [30]: 3310 ng·h/mL |
